Source: ChEMBL document CHEMBL1134325, “Diaminoindanes as microsomal triglyceride transfer protein inhibitors” (J Med Chem, 2001)

test system: Rattus norvegicus; test: Inhibition of total cholesterol in normolipidemic rats after 2 hr of 50 mg/kg oral dosing; type: functional
Procedure, shortened: (§1)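 Overnight-fasted normolipidemic rats received a single oral dose in cornstarch vehicle. Blood was drawn at 2, 6 and 24 h post-dose and assayed for triglycerides and total cholesterol, with free access to food after the 6 h sample. Value is mean percent inhibition versus a separate vehicle-treated group, unpaired t test p < 0.05, NS = no significant change, N = 6.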

Structure (SMILES)	Reduction
Cc1cccc(C(=O)Nc2ccc3c(c2)CCC(NS(C)(=O)=O)CC3)c1-c1ccc(C(F)(F)F)cc1 (stereo not drawn)	29%
COC(=O)NC1CCc2ccc(NC(=O)c3cc(C)cc(C)c3-c3ccc(C(F)(F)F)cc3)cc2CC1 (stereo not drawn)	17%
O=C(Nc1ccc2c(c1)CC(NS(=O)(=O)c1ccccc1)C2)c1ccccc1-c1ccc(C(F)(F)F)cc1 (stereo not drawn)	21%

test system: Rattus norvegicus; test: Inhibition of total cholesterol in normolipidemic rats after 24 hr of 50 mg/kg oral dosing; no significant change; type: functional, organism-based; design: dose 50 mg/kg; procedure, shortened: as §1

Structure (SMILES)	NS
COC(=O)N[C@H]1Cc2ccc(NC(=O)c3cc(C)ccc3-c3ccc(C(F)(F)F)cc3)cc2C1	no significant change
O=C(Nc1ccc2c(c1)CC(NS(=O)(=O)c1ccccc1)C2)c1ccccc1-c1ccc(C(F)(F)F)cc1 (stereo not drawn)	no significant change

test system: Rattus norvegicus; test: Inhibition of plasma triglycerides in normolipidemic rats after 2 hr of 50 mg/kg oral dosing; no significant change; type: functional, organism-based; design: dose 50 mg/kg; procedure, shortened: as §1

Structure (SMILES)	NS
COC(=O)N[C@H]1Cc2ccc(NC(=O)c3cc(C)ccc3-c3ccc(C(F)(F)F)cc3)cc2C1	no significant change

test system: Rattus norvegicus; test: Inhibition of plasma triglycerides in normolipidemic rats after 24 hr of 50 mg/kg oral dosing; No significant change; type: functional, organism-based; design: dose 50 mg/kg; procedure, shortened: as §1

Structure (SMILES)	NS
COC(=O)N[C@H]1Cc2ccc(NC(=O)c3cc(C)ccc3-c3ccc(C(F)(F)F)cc3)cc2C1	no significant change

test system: Rattus norvegicus; test: Inhibition of plasma triglycerides in normolipidemic rats after 2 hr of 50 mg/kg oral dosing; type: functional; procedure, shortened: as §1

Structure (SMILES)	Reduction
Cc1cccc(C(=O)Nc2ccc3c(c2)CCC(NS(C)(=O)=O)CC3)c1-c1ccc(C(F)(F)F)cc1 (stereo not drawn)	81%
COC(=O)NC1CCc2ccc(NC(=O)c3cc(C)cc(C)c3-c3ccc(C(F)(F)F)cc3)cc2CC1 (stereo not drawn)	73%
O=C(Nc1ccc2c(c1)CC(NS(=O)(=O)c1ccccc1)C2)c1ccccc1-c1ccc(C(F)(F)F)cc1 (stereo not drawn)	57%

test system: Rattus norvegicus; test: Inhibition of plasma triglycerides in normolipidemic rats after 6 hr of 50 mg/kg oral dosing; type: functional; procedure, shortened: as §1

Structure (SMILES)	Reduction
Cc1cccc(C(=O)Nc2ccc3c(c2)CCC(NS(C)(=O)=O)CC3)c1-c1ccc(C(F)(F)F)cc1 (stereo not drawn)	53%
COC(=O)NC1CCc2ccc(NC(=O)c3cc(C)cc(C)c3-c3ccc(C(F)(F)F)cc3)cc2CC1 (stereo not drawn)	44%
O=C(Nc1ccc2c(c1)CC(NS(=O)(=O)c1ccccc1)C2)c1ccccc1-c1ccc(C(F)(F)F)cc1 (stereo not drawn)	30%

test system: Rattus norvegicus; test: Inhibition of total cholesterol in normolipidemic rats after 6 hr of 50 mg/kg oral dosing; type: functional; procedure, shortened: as §1

Structure (SMILES)	Reduction
Cc1cccc(C(=O)Nc2ccc3c(c2)CCC(NS(C)(=O)=O)CC3)c1-c1ccc(C(F)(F)F)cc1 (stereo not drawn)	41%
COC(=O)NC1CCc2ccc(NC(=O)c3cc(C)cc(C)c3-c3ccc(C(F)(F)F)cc3)cc2CC1 (stereo not drawn)	21%

test system: Rattus norvegicus; test: Inhibition of plasma triglycerides in normolipidemic rats after 24 h of 50 mg/kg oral dosing; no significant change; type: functional, organism-based; design: dose 50 mg/kg; procedure, shortened: as §1

Structure (SMILES)	NS
Cc1cccc(C(=O)Nc2ccc3c(c2)CCC(NS(C)(=O)=O)CC3)c1-c1ccc(C(F)(F)F)cc1 (stereo not drawn)	no significant change
O=C(Nc1ccc2c(c1)CC(NS(=O)(=O)c1ccccc1)C2)c1ccccc1-c1ccc(C(F)(F)F)cc1 (stereo not drawn)	no significant change

test system: Rattus norvegicus; test: Inhibition of total cholesterol in normolipidemic rats after 6 h of […] mg/kg oral dosing; no significant change; type: functional, organism-based; design: dose 50 mg/kg

Structure (SMILES)	NS
COC(=O)N[C@H]1Cc2ccc(NC(=O)c3cc(C)ccc3-c3ccc(C(F)(F)F)cc3)cc2C1	no significant change
O=C(Nc1ccc2c(c1)CC(NS(=O)(=O)c1ccccc1)C2)c1ccccc1-c1ccc(C(F)(F)F)cc1 (stereo not drawn)	no significant change

test system: Rattus norvegicus; test: Inhibition of total cholesterol in normolipidemic rats after 2 hr of 50 mg/kg oral dosing; no significant change; type: functional, organism-based; design: dose 50 mg/kg; procedure, shortened: as §1

Structure (SMILES)	NS
COC(=O)N[C@H]1Cc2ccc(NC(=O)c3cc(C)ccc3-c3ccc(C(F)(F)F)cc3)cc2C1	no significant change

test system: Rattus norvegicus; test: Inhibition of plasma triglycerides in normolipidemic rats after 6 h of […] mg/kg oral dosing; no significant change; type: functional, organism-based; design: dose 50 mg/kg

Structure (SMILES)	NS
COC(=O)N[C@H]1Cc2ccc(NC(=O)c3cc(C)ccc3-c3ccc(C(F)(F)F)cc3)cc2C1	no significant change

test system: Rattus norvegicus; test: Inhibition of total cholesterol in normolipidemic rats after 24 hr of 50 mg/kg oral dosing; type: functional; procedure, shortened: as §1

Structure (SMILES)	Reduction
Cc1cccc(C(=O)Nc2ccc3c(c2)CCC(NS(C)(=O)=O)CC3)c1-c1ccc(C(F)(F)F)cc1 (stereo not drawn)	17%
COC(=O)NC1CCc2ccc(NC(=O)c3cc(C)cc(C)c3-c3ccc(C(F)(F)F)cc3)cc2CC1 (stereo not drawn)	22%

biological target: T1, Microsomal triglyceride transfer protein large subunit (Homo sapiens, UniProt P55157); test: In vitro inhibitory activity against MTP using MTP transfer assay
T1 sequence (P55157 whole entry): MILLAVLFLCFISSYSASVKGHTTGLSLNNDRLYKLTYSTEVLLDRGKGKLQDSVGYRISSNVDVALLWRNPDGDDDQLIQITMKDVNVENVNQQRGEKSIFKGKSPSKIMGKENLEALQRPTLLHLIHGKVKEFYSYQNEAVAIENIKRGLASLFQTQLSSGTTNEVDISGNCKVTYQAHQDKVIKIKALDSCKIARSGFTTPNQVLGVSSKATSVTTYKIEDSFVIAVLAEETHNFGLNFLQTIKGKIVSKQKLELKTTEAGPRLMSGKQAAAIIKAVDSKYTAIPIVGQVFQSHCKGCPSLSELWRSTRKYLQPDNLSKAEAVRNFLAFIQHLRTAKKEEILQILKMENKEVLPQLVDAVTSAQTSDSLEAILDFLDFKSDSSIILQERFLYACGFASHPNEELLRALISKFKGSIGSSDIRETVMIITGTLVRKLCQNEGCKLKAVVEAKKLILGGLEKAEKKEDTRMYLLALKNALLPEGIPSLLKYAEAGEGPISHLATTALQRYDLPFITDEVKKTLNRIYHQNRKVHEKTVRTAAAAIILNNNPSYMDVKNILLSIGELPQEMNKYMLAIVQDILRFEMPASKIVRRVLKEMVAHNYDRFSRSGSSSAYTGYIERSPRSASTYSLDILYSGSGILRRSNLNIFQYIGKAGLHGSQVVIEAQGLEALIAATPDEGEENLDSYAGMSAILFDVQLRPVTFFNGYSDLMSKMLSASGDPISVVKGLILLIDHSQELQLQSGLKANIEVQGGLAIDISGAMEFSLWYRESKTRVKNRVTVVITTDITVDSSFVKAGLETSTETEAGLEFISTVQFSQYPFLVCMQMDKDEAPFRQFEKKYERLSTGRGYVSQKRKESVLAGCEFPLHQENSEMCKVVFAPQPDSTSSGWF

Structure (SMILES)	IC50
COC(=O)N[C@H]1Cc2ccc(NC(=O)c3cc(C)ccc3-c3ccc(C(F)(F)F)cc3)cc2C1	170 nM
Cc1cccc(C(=O)Nc2ccc3c(c2)CCC(NS(C)(=O)=O)CC3)c1-c1ccc(C(F)(F)F)cc1 (stereo not drawn)	80 nM
COC(=O)NC1CCc2ccc(NC(=O)c3cc(C)cc(C)c3-c3ccc(C(F)(F)F)cc3)cc2CC1 (stereo not drawn)	20 nM
O=C(Nc1ccc2c(c1)CC(NS(=O)(=O)c1ccccc1)C2)c1ccccc1-c1ccc(C(F)(F)F)cc1 (stereo not drawn)	105 nM

test system: Rattus norvegicus; test: Inhibition of plasma triglycerides in normolipidemic rats after 24 hr of 50 mg/kg oral dosing; type: functional; procedure, shortened: as §1

Structure (SMILES)	Reduction
COC(=O)NC1CCc2ccc(NC(=O)c3cc(C)cc(C)c3-c3ccc(C(F)(F)F)cc3)cc2CC1 (stereo not drawn)	36%
